Source: PubChem BioAssay (several laboratories)
PMI act hi M6P: human PMI activators, high substrate, primary screen, biochemical, fluorescence intensity, near-saturating mannose 6-phosphate; coupled PMI enzyme assay, resazurin fluorescence, 20 min; active compounds read high; 1 = untreated enzyme, 0 = substrate-free blank; Mannose-6-phosphate isomerase (Homo sapiens), P34949; activation factor at 20 µM; 190,000 tested, 0.34% active; AID 1216, 2008;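 active means activation factor of 2 or more at 20 µM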
Target sequence (P34949 whole entry, looked up): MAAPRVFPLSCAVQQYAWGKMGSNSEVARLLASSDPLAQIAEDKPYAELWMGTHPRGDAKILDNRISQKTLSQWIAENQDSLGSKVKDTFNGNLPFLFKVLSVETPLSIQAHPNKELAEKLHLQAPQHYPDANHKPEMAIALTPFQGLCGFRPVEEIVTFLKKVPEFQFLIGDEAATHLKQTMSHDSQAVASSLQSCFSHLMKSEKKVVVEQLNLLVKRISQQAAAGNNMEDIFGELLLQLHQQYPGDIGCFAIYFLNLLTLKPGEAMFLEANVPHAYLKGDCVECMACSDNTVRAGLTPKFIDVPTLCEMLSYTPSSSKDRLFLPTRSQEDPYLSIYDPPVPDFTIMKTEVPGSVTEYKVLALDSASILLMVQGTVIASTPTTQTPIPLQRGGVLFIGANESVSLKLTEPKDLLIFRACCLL
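Material: human phosphomannose isomerase with PGI, G6PDH, diaphorase coupling enzymes; amount: PMI at 15 ng/mL final; also added: Mannose-6-phosphate 1.0 mM (near-saturating) plus 0.22 mM NADP+; incubation: enzyme reaction with compound 20 min at room temperature; signal: resorufin fluorescence (Ex 544/Em 590 nm) from resazurin via diaphorase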
DTT redox prof: compounds producing H2O2 with reducing agent – biochemical, NIH compound library profiling, artefact control for MLSCN library redox annotation, primary screen | DTT-dependent redox cycling H2O2, phenol red/HRP absorbance; 100% = 100 µM peroxide control, 0% = buffer | activation, % at 10 µM | 200,000 tested, 0.03% active;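 active means activation of at least 50% relative to the plate's high and low controls in the primary single-dose screen; inactive means activation below 50%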;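 further: compound incubated with DTT at 0.8 mM final as the reducing agent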
G6PDH CS: L. mesenteroides G6PDH inhibitors, counter-screen for G6PDH-coupled screening assays, biochemical, Leuconostoc mesenteroides enzyme; Purified L. mesenteroides G6PDH, diaphorase/resazurin coupled fluorescence, 45 min; inhibition, % at 5 µM; 200,000 tested, 0.12% active; AID 1020, 2008; in the data active means inhibition above about 50%
PMI activator: activators of human PMI, primary screen, biochemical, fluorescence intensity, near-Km mannose 6-phosphate; Mannose-6-phosphate isomerase (Homo sapiens), P34949; purified human PMI, coupled resazurin fluorescence, 20 min; active compounds read high; 1 = vehicle control, 0 substrate-free wells; activation factor at 20 µM; 190,000 tested, 0.005% active;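 active means activation factor of 2 or more at 20 µM, relative to plate controls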
Diaphorase act: compounds boosting diaphorase resazurin reduction – biochemical, uHTS, resorufin fluorescence, counter-screen for diaphorase-coupled primary assays, primary screen | activation factor at 20 µM | 190,000 tested, 0.005% active | Diaphorase/resazurin coupled assay, 16 min; active compounds read high; 1 = vehicle wells, 0 = NADH-free wells;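 active means diaphorase activity raised at least twofold by the compound at 20 µM; inactive means activation factor below 2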
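Material: purified diaphorase enzyme from Clostridium kluyveri / Medium: HEPES pH 7.4 buffer with MgCl2 and Tween 20 / Schedule: enzyme reaction of 16 min at room temperature / Measured by: resorufin fluorescence, excitation 544 nm, emission 590 nm / Evaluation: rise in resorufin formation, marking diaphorase activation or chemical reduction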
Diaph inh CS: diaphorase inhibitors and chemical oxidizers, primary screen, counter-screen for diaphorase-coupled primary assays, biochemical, uHTS, resorufin fluorescence; diaphorase resazurin-to-resorufin fluorescence, NADH, 16 min; bacterial (C. kluyveri) enzyme, not human; inhibition, % at 20 µM; 190,000 tested, 0.69% active; AID 1217, 2008;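 active means primary screen inhibition at 20 µM above a set limit, cut at about 50% in these data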;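 further: plate controls were DMSO with full reaction for no effect and wells lacking NADH for full effect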
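Benchmarks: positive control wells lacking NADH, neutral wells with DMSO only. System: bacterial diaphorase enzyme (C. kluyveri). Input: 0.14 U/mL diaphorase, enzyme working solution. Detection: resorufin fluorescence, excitation 544 nm, emission 590 nm. Times: 16-min room-temperature incubation before reading.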
Numbers without * were called inactive; . = no result given. Hits are enriched below; roughly 1.1% of the tested compounds scored in any of these assays.

SMILES	PMI act hi M6P	DTT redox prof	G6PDH CS	PMI activator	Diaphorase act	Diaph inh CS
COc1ccc(/C=N\NC(=O)c2cc(O)c(O)c(O)c2)cc1CN1CCN(c2ccc(F)cc2)CC1	0.5	1	-20	0.4	0.4	63*
Cc1c(Cl)cccc1NC(=O)COC(=O)c1c2c(nc3ccccc13)CCN(Cc1ccccc1)C2	0.9	0	-5	0.9	0.9	14
Cc1nn(C)cc1C1Nc2ccccc2C(=O)N1O (configuration not stated)	2.2*	0	14	1.8	1	1
CCN(CC)N=Nc1[nH]nc2nc(C)cc(C)c12	2*	-5	-4	1.4	0.9	11
C[C@](N)(Cc1ccc(O)c(O)c1)C(=O)O	0.6	0	46	0.4	0.5	46
Cc1[nH]n(-c2ccccc2)c(=O)c1C=Nc1ccc2[nH]c(=O)[nH]c2c1	0.9	1	-17	0.9	0.7	29
CCC1(COC(=O)Nc2cccc(Cl)c2)COC1	1	1	0	1	0.9	13
Cc1ccccc1C(=O)NC(=S)Nc1ccc2[nH]c(=O)[nH]c2c1	0.8	-2	1	0.9	0.8	20
O=C(CCl)Nc1cccc(Oc2ccccc2)c1	1	0	3	1.1	0.9	13
Cc1ccc(-n2c(C)nc3oc4ccccc4c(=O)c3c2=O)cc1	.	2	15	.	0.4	56*
Cc1noc(C)c1C1(O)CCCCCCCCCCC1	0.9	0	3	0.9	0.8	18
O=C(O)CCc1nc(-c2ccccc2)c(-c2ccccc2)o1	1.1	.	1	1	0.2	80*
CCCCn1c(NC(=O)c2ccco2)c(S(=O)(=O)c2ccc(C)cc2)c2nc3ccccc3nc21	0.5	5	38	0.5	0.3	69*
COC(=O)CCN1CCN(S(=O)(=O)c2ccccc2Br)CC1	1.1	-1	6	1	0.8	19
CC(C)(C)C1CCC2(CC1)NC(=S)N(c1ccccc1)N2 (configuration not stated)	2.8*	1	1	1.7	0.9	7
O=C(N/N=C/c1cc2c3c(c1O)CCCN3CCC2)c1ccccc1O	0.5	0	1	0.7	0.4	63*
CC/C(=N\NC(=O)c1ccc(N(C)C)cc1)c1ccccc1	1.1	0	4	1	1	-2
C=CCNc1nc(=S)[nH]c2cc(OC)c(OC)cc12	1	-2	-8	1	0.8	19
C/C(=N\NC(N)=O)c1ccc(-n2ccnc2)cc1	1.1	0	-8	1.1	1	1
Cc1cc(/C=C\c2nc(O)c([N+](=O)[O-])c(=O)[nH]2)c(C)n1-c1ccccc1	1	-2	-4	1.1	0.7	30
Cc1ccc(/C=C2\SC(N3CCCC3)=NC2=O)cc1	1	-1	6	1	0.9	7
CC/C(=C/c1sc2ccc(C)cc2[n+]1CCCS(=O)(=O)[O-])SC	2.7*	0	2	1.9	0.9	7
CCc1ccc2nc(N3C(=O)C(O)=C(C(=O)c4ccco4)C3c3cccs3)sc2c1 (configuration not stated)	1.2	3	10	1.2	0.7	32
COc1ccc(OC)c(C2CC(=O)N3CN(c4ccccc4F)CSC3=C2C#N)c1 (configuration not stated)	0.8	-1	2	0.4	0.6	37
CCOC(=O)c1c2ccc(OCC(=O)NN)cc2n2ccccc12	0.2	-1	43	0.2	0.4	64*
SMILES	PMI act hi M6P	DTT redox prof	G6PDH CS	PMI activator	Diaphorase act	Diaph inh CS
Cc1ccc(C2CC(=O)N3CN(c4ccc(Br)cc4)CSC3=C2C#N)o1 (configuration not stated)	1.4	3	16	1	0.4	58*
CCOc1cc(C=O)ccc1OCC(=O)N1CCCC1	0.9	-1	19	1	0.8	23
Cc1cc2nn(-c3cccc4ccccc34)nc2cc1N	0.2	0	-23	0.2	0.2	78*
COc1cc(/C=C2\SC(c3ccc(C)cc3)=NC2=O)cc(OC)c1O	0.7	2	-67	0.7	0.3	66*
Cc1cc(C)nc(/N=C2\NC(=O)CC(C(=O)O)N2c2ccc(C)c(C)c2)n1 (configuration not stated)	1	-1	6	1	0.9	14
O=C(COC(=O)c1cc(S(=O)(=O)N2CCc3ccccc3C2)ccc1Cl)NCc1ccco1	1.3	0	1	1	0.5	52*
CCCCc1ccc(N=N/C(C(=O)Nc2cc(OC)c(NC(C)=O)cc2OC)=C(/C)O)cc1	1	0	-15	0.9	0.9	11
CCOC(=O)c1oc2nc(C(C)C)c3c(c2c1N)CC(C)(C)OC3	0.9	-1	12	1	0.3	68*
Cc1cccc(NC(=O)CC2Nc3cccc4cccc(c34)NC2=O)c1 (configuration not stated)	0.9	2	30	0.7	0.3	68*
COc1cc(C2Nc3ccc4ncccc4c3C3=C2C(=O)CCC3)cc(OC)c1O (configuration not stated)	0.6	1	50*	0.5	0.6	44
O=C(c1cc(-c2ccco2)on1)N1CCN(c2ccccc2)CC1	0.5	0	-7	0.5	0.8	24
Cc1csc(NS(=O)(=O)c2cccc([N+](=O)[O-])c2)n1	0.9	-1	10	0.9	0.3	67*
CC(=O)Nc1ccc(NC(=O)CSc2ccc(-c3ccco3)nn2)cc1	0.7	1	1	0.8	0.4	59*
O=C(O)COc1ccccc1/C=N/NC(=O)c1cccc(S(=O)(=O)N2CCOCC2)c1	1.1	-1	4	1.2	0.9	15
COc1cc(C(=S)N2CCN(c3ccccc3Cl)CC2)cc(O)c1O	0.9	-2	11	0.3	0.4	61*
O=c1/c(=C/c2ccccn2)sc2nc3ccccc3n12	1.1	0	-7	1.2	0.8	15
COc1ccc(S(=O)(=O)N2CCN(c3ccc4nnc(-c5ccccc5)n4n3)CC2)cc1	0.8	-1	6	0.7	0.5	53*
Cc1ccc(N(CC(=O)N=Nc2c(O)[nH]c3ccccc23)S(C)(=O)=O)c(C)c1	0.9	-1	2	0.9	0.8	21
O=C(O)CC/C(=N/Nc1ncc(C(F)(F)F)cc1Cl)C(=O)O	0.6	-1	10	0.6	0.5	53*
